Active and inactive are the calls of the source. The calls are words filed in the database; no cut-off is given here.
Legend:
Format in all cases: functional, cell-based
[1] = system: PBMC; experiment: Antiproliferative activity against activated human PBMC assessed as decrease in cell division at 1.6 uM after 72 hrs by flow cytometric analysis
Method in brief: (§1)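 PBMC from healthy adult donors, isolated on a density gradient and cultured in RPMI 1640 with 10% heat-inactivated FCS at 37 °C and 5% CO2. 10^5 cells were stimulated with anti-CD3 (OKT3) and anti-CD28 mAbs for 72 h with test agent or medium. Cells were labelled with CFSE (5 μM, 10 min, 37 °C) and cell division was read by flow cytometry. Three or four independent experiments, mean ± SEM.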

[2] = system: PBMC; experiment: Induction of apoptosis in human activated PBMC assessed as necrotic cells at 1.6 uM by annexinV/propidium iodide staining-based flow cytometric analysis
Method in brief: (§2)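 Donor PBMC (10^5) were activated with anti-CD3/CD28 mAbs for 72 h with test agent, medium or controls (camptothecin 30 μg/mL; Triton X-100 0.5%). Readouts were subG1 DNA content by flow cytometry, and annexin V-FITC then propidium iodide staining by flow cytometry. Gates: viable annexin−/PI−; apoptotic annexin+/PI− or +/+; necrotic annexin−/PI+. Three independent experiments, mean ± SEM.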

[3] = system: PBMC; experiment: Induction of apoptosis in human activated PBMC assessed as internucleosomal DNA fragmentation at 1.6 uM by annexinV/propidium iodide staining-based flow cytometric analysis; method in brief: as §2
[4] = system: PBMC; experiment: Antiproliferative activity against activated human PBMC assessed as decrease in cell division after 72 hrs by flow cytometric analysis; method in brief: as §1
[5] = system: PBMC; experiment: Induction of apoptosis in human activated PBMC at 1.8 to 14 uM by annexinV/propidium iodide staining-based flow cytometric analysis; method in brief: as §2
[6] = system: PBMC; experiment: Induction of apoptosis in human activated PBMC assessed as necrosis at 14 uM by annexinV/propidium iodide staining-based flow cytometric analysis; method in brief: as §2
[7] = system: PBMC; experiment: Induction of apoptosis in human activated PBMC at 30 ug/ml by annexinV/propidium iodide staining-based flow cytometric analysis; method in brief: as §2
[8] = system: PBMC; experiment: Antiproliferative activity against activated human PBMC assessed as decrease in cell division at 30 ug/ml after 72 hrs by flow cytometric analysis; method in brief: as §1
[9] = system: PBMC; experiment: Induction of apoptosis in human activated PBMC assessed as necrosis at 30 ug/ml by annexinV/propidium iodide staining-based flow cytometric analysis; method in brief: as §2

With `CC[C@H](C)[C@H](NC(=O)CN)C(=O)NCC(=O)N[C@@H](C)C(=O)N[C@H](C(=O)N[C@@H](CC(C)C)C(=O)N[C@@H](CCCCN)C(=O)N[C@H](C(=O)N[C@@H](CC(C)C)C(=O)N[C@H](C(=O)N[C@H](C(=O)NCC(=O)N[C@@H](CC(C)C)C(=O)N1CCC[C@H]1C(=O)N[C@@H](C)C(=O)N[C@@H](CC(C)C)C(=O)N[C@H](C(=O)N[C@@H](CO)C(=O)N[C@@H](Cc1c[nH]c2ccccc12)C(=O)N[C@H](C(=O)N[C@@H](CCCCN)C(=O)N[C@@H](CCCNC(=N)N)C(=O)N[C@@H](CCCCN)C(=O)N[C@@H](CCCNC(=N)N)C(=O)N[C@@H](CCC(N)=O)C(=O)N[C@@H](CCC(N)=O)C(N)=O)[C@@H](C)CC)[C@@H](C)CC)[C@@H](C)O)[C@@H](C)O)C(C)C)C(C)C` as the compound, how does the Activity [1] read?
The Activity was “Active”.

And the Activity [2]?
Its Activity is “Active”.

And the Activity [3]?
Its Activity is “Active”.

How did the Activity [4] turn out when `CC(C)C[C@@H]1NC(=O)CNC(=O)[C@H](CC(N)=O)NC(=O)[C@H](CCCNC(=N)N)NC(=O)[C@H]([C@@H](C)O)NC(=O)[C@H](CS)NC(=O)[C@H](C(C)C)NC(=O)[C@@H]2CCCN2C(=O)[C@H](CCC(=O)O)NC(=O)[C@H](CO)NC(=O)[C@H](CS)NC(=O)[C@H]([C@@H](C)O)NC(=O)[C@H](CS)NC(=O)CNC(=O)[C@@H]2CCCN2C(=O)[C@H]([C@@H](C)O)NC(=O)[C@H](CC(N)=O)NC(=O)[C@H](CS)NC(=O)[C@H]([C@@H](C)O)NC(=O)CNC(=O)CNC(=O)[C@H](C(C)C)NC(=O)[C@H](CS)NC(=O)[C@H]([C@@H](C)O)NC(=O)[C@H](CCC(=O)O)NC(=O)CNC(=O)[C@H](CS)NC(=O)[C@H](C(C)C)NC(=O)[C@@H]2CCCN2C1=O` was run?
The Activity was “Dose-dependent effect”.

And the Activity [5]?
Its Activity is “inactive”.

And the Activity [6]?
The Activity was “inactive”.

With `CC(C)C[C@@H]1NC(=O)CNC(=O)[C@H](CC(N)=O)NC(=O)[C@H](CCCNC(=N)N)NC(=O)[C@H]([C@@H](C)O)NC(=O)[C@@H]2CSSC[C@@H]3NC(=O)[C@H]([C@@H](C)O)NC(=O)CNC(=O)CNC(=O)[C@H](C(C)C)NC(=O)[C@@H]4CSSC[C@H](NC(=O)[C@H]([C@@H](C)O)NC(=O)[C@H](CSSC[C@H](NC(=O)[C@H](C(C)C)NC(=O)[C@@H]5CCCN5C1=O)C(=O)NCC(=O)N[C@@H](CCC(=O)O)C(=O)N[C@@H]([C@@H](C)O)C(=O)N4)NC(=O)CNC(=O)[C@@H]1CCCN1C(=O)[C@H]([C@@H](C)O)NC(=O)[C@H](CC(N)=O)NC3=O)C(=O)N[C@@H](CO)C(=O)N[C@@H](Cc1c[nH]c3ccccc13)C(=O)N1CCC[C@H]1C(=O)N[C@@H](C(C)C)C(=O)N2` [KALATA B1] as the compound, how does the IC50 [4] read?
The IC50 was 3.9 µM.

How did the Activity [7] turn out when `CC[C@@]1(O)C(=O)OCc2c1cc1n(c2=O)Cc2cc3ccccc3nc2-1` was run?
The Activity was “Active”.

And the Activity [8]?
Its Activity is “Active”.

And the Activity [9]?
The Activity was “Active”.
